In ChEMBL document CHEMBL4138098, “Synthesis and pharmacological evaluation of neurosteroid photoaffinity ligands” (Eur J Med Chem, 2017):
Activity calls are given as the source filed them. No cut-off for these calls is given here.

How the values were obtained:
[1] = molecular target: T1, GABA-A receptor; alpha-1/beta-3/gamma-2 (Homo sapiens) (UniProt P14867+P18507+P28472); assay: Binding affinity to human GABAA receptor alpha1beta3gamma2 expressed in HEK293 TetR cells assessed as photolabeling at 0.7 uM after 30 mins in presence of 100 uM bicuculline by coomassie blue staining based fluorographic method; type: cell-based; settings: tested as the 3H-labelled form
[2] = molecular target: T1, GABA-A receptor; alpha-1/beta-3/gamma-2 (Homo sapiens); assay: Binding affinity to human GABAA receptor alpha1beta3gamma2 expressed in HEK293 TetR cells assessed as photolabeling at 0.7 uM after 30 mins in presence of 300 uM GABA by coomassie blue staining based fluorographic method; type: cell-based; settings: tested as the 3H-labelled form
[3] = molecular target: T2, GABA-A receptor; alpha-1/beta-2/gamma-2 (Homo sapiens, UniProt P14867+P18507+P47870); assay: Positive allosteric modulation of human GABAA receptor alpha1beta2gamma2L expressed in Xenopus laevis oocytes assessed as potentiation of GABA chloride current incubated for 15 to 25 secs by two-electrode voltage clamp assay; type: cell-based
T2 sequence (P14867 whole entry): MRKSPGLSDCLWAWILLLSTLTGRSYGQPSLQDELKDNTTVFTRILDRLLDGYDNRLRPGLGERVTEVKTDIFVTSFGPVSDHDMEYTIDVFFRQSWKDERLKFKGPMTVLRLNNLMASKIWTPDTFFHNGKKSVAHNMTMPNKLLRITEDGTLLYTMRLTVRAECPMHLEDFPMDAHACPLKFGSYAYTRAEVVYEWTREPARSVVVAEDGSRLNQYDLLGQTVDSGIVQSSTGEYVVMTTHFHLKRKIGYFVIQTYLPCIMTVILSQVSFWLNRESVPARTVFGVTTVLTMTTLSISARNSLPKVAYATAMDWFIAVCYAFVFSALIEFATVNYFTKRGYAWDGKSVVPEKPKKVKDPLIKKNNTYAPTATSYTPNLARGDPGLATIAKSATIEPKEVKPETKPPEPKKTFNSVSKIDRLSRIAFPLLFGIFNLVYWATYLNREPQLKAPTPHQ
T2 sequence (P47870 whole entry): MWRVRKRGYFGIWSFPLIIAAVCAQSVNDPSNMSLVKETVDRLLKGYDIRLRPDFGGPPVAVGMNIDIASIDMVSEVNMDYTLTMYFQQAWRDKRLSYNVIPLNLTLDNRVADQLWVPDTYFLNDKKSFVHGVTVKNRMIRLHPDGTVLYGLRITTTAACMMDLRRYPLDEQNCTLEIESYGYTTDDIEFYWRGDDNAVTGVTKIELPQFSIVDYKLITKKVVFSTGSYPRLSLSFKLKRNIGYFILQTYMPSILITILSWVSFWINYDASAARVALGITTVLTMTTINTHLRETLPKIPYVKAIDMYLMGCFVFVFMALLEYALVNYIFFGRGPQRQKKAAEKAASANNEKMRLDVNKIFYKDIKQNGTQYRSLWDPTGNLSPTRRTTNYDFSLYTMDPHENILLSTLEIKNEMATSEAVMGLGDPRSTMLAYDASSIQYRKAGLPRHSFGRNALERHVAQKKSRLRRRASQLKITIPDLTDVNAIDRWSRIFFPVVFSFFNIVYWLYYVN
T2 sequence (P18507 whole entry): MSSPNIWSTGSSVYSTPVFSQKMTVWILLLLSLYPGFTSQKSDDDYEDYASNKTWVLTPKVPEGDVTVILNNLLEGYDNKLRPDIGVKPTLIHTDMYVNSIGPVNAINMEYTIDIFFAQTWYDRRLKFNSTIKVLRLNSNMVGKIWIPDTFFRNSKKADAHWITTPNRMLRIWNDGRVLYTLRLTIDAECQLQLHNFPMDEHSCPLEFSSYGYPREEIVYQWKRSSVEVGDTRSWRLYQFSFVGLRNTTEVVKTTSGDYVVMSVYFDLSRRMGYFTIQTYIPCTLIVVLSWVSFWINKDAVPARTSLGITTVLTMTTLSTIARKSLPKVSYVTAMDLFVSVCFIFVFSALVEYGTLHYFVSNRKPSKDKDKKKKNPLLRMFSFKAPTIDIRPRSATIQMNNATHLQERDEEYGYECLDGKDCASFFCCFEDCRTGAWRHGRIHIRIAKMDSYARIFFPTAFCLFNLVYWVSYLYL
Summary of the method: (§1)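 Xenopus laevis oocytes injected with ~100 ng cRNA of human α1, β2, γ2L (1:1:2). Two-electrode voltage clamp at −50 mV, room temperature, perfused with ND96 pH 7.5. Compound diluted from DMSO stock into ND96 (≤1% DMSO final). Applied 15–25 s with ~3 min washes.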

Anura [4] = assay: Anesthetic activity in tadpole assessed as loss of righting reflexes; type: functional, organism-based
[5] = molecular target: T1, GABA-A receptor; alpha-1/beta-3/gamma-2 (Homo sapiens); assay: Binding affinity to human GABAA receptor alpha1beta3gamma2 expressed in HEK293 TetR cells assessed as photolabeling at 0.7 uM after 30 mins in presence of 300 uM GABA and 30 uM alphaxalone by coomassie blue staining based fluorographic method; type: cell-based; settings: tested as the 3H-labelled form
Anura [6] = assay: Anesthetic activity in tadpole assessed as loss of righting reflexes at 0.01 to 1 uM pretreated with tadpole followed by compound washout and transfer to fresh water measured up to 1 hr; type: functional, organism-based
[7] = molecular target: T1, GABA-A receptor; alpha-1/beta-3/gamma-2 (Homo sapiens); assay: Induction of [3H]R-mTFD-MPAB photoincorporation at human GABAA receptor alpha1beta3gamma2 expressed in HEK293 TetR cells at 0.3 to 1 uM after 30 mins by liquid scintillation counting method; type: cell-based
Summary of the method: (§2)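 Radioligand resuspended 30 min at 4°C; unlabeled steroid added (0.5% methanol final), 30 min at 4°C. Irradiated 30 min on ice at 365 nm. SDS-PAGE; stained subunit bands excised and counted by liquid scintillation; duplicates, means and ranges.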

[8] = molecular target: T1, GABA-A receptor; alpha-1/beta-3/gamma-2 (Homo sapiens); assay: Induction of [3H]azietomidate photoincorporation at human GABAA receptor alpha1beta3gamma2 expressed in HEK293 TetR cells at 0.3 to 1 uM after 30 mins by liquid scintillation counting method; type: cell-based; summary of the method: as §2
[9] = molecular target: T3, Gamma-aminobutyric acid receptor subunit beta-3 (Homo sapiens) (UniProt P28472); assay: Binding affinity to human GABAA receptor beta3 assessed as photolabeling at 0.7 uM after 30 mins by Coomassie blue staining based fluorographic method relative to control; settings: tested as the 3H-labelled form
T3 sequence (whole entry): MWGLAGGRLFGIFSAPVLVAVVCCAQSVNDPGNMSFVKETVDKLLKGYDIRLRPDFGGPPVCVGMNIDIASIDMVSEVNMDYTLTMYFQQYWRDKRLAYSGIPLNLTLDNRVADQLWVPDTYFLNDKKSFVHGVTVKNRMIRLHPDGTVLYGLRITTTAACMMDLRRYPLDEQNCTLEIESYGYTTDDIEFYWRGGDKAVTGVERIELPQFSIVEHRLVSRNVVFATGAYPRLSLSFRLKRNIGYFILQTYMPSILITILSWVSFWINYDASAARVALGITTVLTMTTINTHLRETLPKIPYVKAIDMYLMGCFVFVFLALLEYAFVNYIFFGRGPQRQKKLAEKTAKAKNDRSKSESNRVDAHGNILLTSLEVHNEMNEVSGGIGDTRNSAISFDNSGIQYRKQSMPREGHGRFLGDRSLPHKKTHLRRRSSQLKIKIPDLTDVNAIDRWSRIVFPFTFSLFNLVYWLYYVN

Anura [10] = assay: Potency index, ratio of Alphaxalone EC50 to compound EC50 for anesthetic activity in tadpole; type: functional
[11] = molecular target: T4, GABA-A receptor; alpha-1/beta-3/gamma-2 (Homo sapiens, UniProt P14867+P18507+P28472); assay: (§3) Displacement of [3H]muscimol from human GABAA receptor alpha1beta3gamma2 expressed in HEK293 TetR cell membranes after 1 hr by liquid scintillation counting method
T4 sequence (P14867 whole entry): T2 sequence (P14867 whole entry)
T4 sequence (P18507 whole entry): T2 sequence (P18507 whole entry)
T4 sequence (P28472 whole entry): T3 sequence (whole entry)
Summary of the method: (§4)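 Membranes from HEK293 TetR cells expressing human α1β3γ2 GABAA receptor (200 μg protein) in 10 mM phosphate pH 7.4, 200 mM KCl, 1 mM EDTA. Filtered on PEI-treated GF/B filters, washed cold, scintillation counted. Triplicates, mean ± SD.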

[12] = molecular target: T1, GABA-A receptor; alpha-1/beta-3/gamma-2 (Homo sapiens); assay: as §3; summary of the method: as §4
[13] = molecular target: GABA-A receptor; alpha-1/beta-2/gamma-2 (Homo sapiens) (UniProt P14867+P47870+P18507); assay: Positive allosteric modulation of human GABAA receptor alpha1beta2gamma2L expressed in Xenopus laevis oocytes assessed as potentiation of GABA chloride current up to 100 uM incubated for 15 to 25 secs by two-electrode voltage clamp assay relative to control; type: cell-based; summary of the method: as §1
[14] = molecular target: T5, Gamma-aminobutyric acid receptor subunit alpha-1 (Homo sapiens) (UniProt P14867); assay: Binding affinity to human GABAA receptor alpha1 assessed as photolabeling at 0.7 uM after 30 mins by Coomassie blue staining based fluorographic method relative to control; settings: tested as the 3H-labelled form
T5 sequence (whole entry): T2 sequence (P14867 whole entry)

[15] = molecular target: T1, GABA-A receptor; alpha-1/beta-3/gamma-2 (Homo sapiens); assay: Induction of [3H]azietomidate photoincorporation at human GABAA receptor alpha1beta3gamma2 expressed in HEK293 TetR cells at 1 uM after 30 mins by liquid scintillation counting method relative to control; type: cell-based; summary of the method: as §2
[16] = molecular target: T1, GABA-A receptor; alpha-1/beta-3/gamma-2 (Homo sapiens); assay: Binding affinity to human GABAA receptor alpha1beta3gamma2 expressed in HEK293 TetR cells assessed as photolabeling at 0.4 uM after 30 mins in presence of 300 uM GABA and 30 uM alphaxalone by coomassie blue staining based fluorographic method; type: cell-based; settings: tested as the 3H-labelled form
[17] = molecular target: T1, GABA-A receptor; alpha-1/beta-3/gamma-2 (Homo sapiens); assay: Binding affinity to human GABAA receptor alpha1beta3gamma2 expressed in HEK293 TetR cells assessed as photolabeling at 0.4 uM after 30 mins in presence of 300 uM GABA by coomassie blue staining based fluorographic method; type: cell-based; settings: tested as the 3H-labelled form
[18] = molecular target: T1, GABA-A receptor; alpha-1/beta-3/gamma-2 (Homo sapiens); assay: Binding affinity to human GABAA receptor alpha1beta3gamma2 expressed in HEK293 TetR cells assessed as photolabeling at 0.4 uM after 30 mins in presence of 100 uM bicuculline by coomassie blue staining based fluorographic method; type: cell-based; settings: tested as the 3H-labelled form
[19] = molecular target: T1, GABA-A receptor; alpha-1/beta-3/gamma-2 (Homo sapiens); assay: Induction of [3H]R-mTFD-MPAB photoincorporation at human GABAA receptor alpha1beta3gamma2 expressed in HEK293 TetR cells at 10 uM after 30 mins by liquid scintillation counting method relative to control; type: cell-based; summary of the method: as §2
Anura [20] = assay: Anesthetic activity in tadpole assessed as loss of righting reflexes at 0.03 to 10 uM pretreated with tadpole followed by compound washout and transfer to fresh water measured up to 1 hr; type: functional, organism-based
[21] = molecular target: T1, GABA-A receptor; alpha-1/beta-3/gamma-2 (Homo sapiens); assay: Induction of [3H]azietomidate photoincorporation at human GABAA receptor alpha1beta3gamma2 expressed in HEK293 TetR cells at 30 uM after 30 mins by liquid scintillation counting method; type: cell-based
Summary of the method: (§5)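 Purified FLAG-tagged human α1β3γ2 GABAAR from tetracycline-inducible HEK293S cells, in 5 mM CHAPS/0.2 mM asolectin. Equilibrated 30 min at 4°C with 3 μM [3H]azietomidate or 1 μM [3H]R-mTFD-MPAB, then with test drug (final methanol 0.5%) for another 30 min at 4°C. Irradiated on ice at 365 nm for 30 min. Stained subunit bands excised from SDS-PAGE gels; 3H counted by liquid scintillation.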

[22] = molecular target: T1, GABA-A receptor; alpha-1/beta-3/gamma-2 (Homo sapiens); assay: Induction of [3H]R-mTFD-MPAB photoincorporation at human GABAA receptor alpha1beta3gamma2 expressed in HEK293 TetR cells at 30 uM after 30 mins by liquid scintillation counting method; type: cell-based; summary of the method: as §5

Row | Structure (SMILES) | EC50 [3] [nM] | EC50 (Anura [4]) [nM] | Activity [9] [%] | Ratio EC50 (Anura [10]) | EC50 [11] [nM] | inhibition [12] | fold change (FC) [13] | Activity [14] [%] | Activity (Anura [20]) | other results
1 | CC(=O)[C@H]1CC[C@H]2[C@@H]3CC[C@H]4C[C@H](O)CC[C@]4(C)[C@H]3C3(C[C@]12C)N=N3 | 200 | 110 | 0.4 | 17 | 250 | Dose-dependent effect | 30 | 0.2 |  | Activity [1]: Active; Activity [2]: Active; Activity [5]: Active; Activity (Anura [6]): inactive; Activity [7]: Active; Activity [8]: Active
2 | CC(=O)[C@H]1CC[C@H]2[C@@H]3CC[C@H]4C[C@H](O)CC[C@]4(C)[C@H]3[C@@H](OC(=O)c3c(F)c(F)c(N=[N+]=[N-])c(F)c3F)C[C@]12C | 500 | 720 | 10 | 2.6 | 770 | Dose-dependent effect | 17 | 6 | inactive | Activity [15]: 50%; Activity [16]: Active; Activity [17]: Active; Activity [18]: Active; Activity [19]: 75%
3 | CC(=O)[C@H]1CC[C@H]2[C@@H]3CC[C@H]4C[C@H](O)CC[C@]4(C)[C@H]3C(=O)C[C@]12C [ALFAXALONE] |  | 1900 |  |  |  | Dose-dependent effect |  |  | inactive | Activity [21]: Active; Activity [22]: Active
